Results: ChEMBL document CHEMBL4665651, “Design, synthesis, and biological evaluation of some novel 4-aminoquinazolines as Pan-PI3K inhibitors” (Bioorg Med Chem, 2019)

What was measured:
[1] = test system: MCF7; assay: Antiproliferative activity against human MCF7 cells assessed as reduction in cell viability incubated for 72 hrs by SRB assay; assay type: functional, cell-based; details: MCF7, 72 h
Procedure, shortened: (§1)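 Cell lines grown at 37 °C in 5% CO₂: A549 in RPMI1640, MCF-7 in DMEM, each with 10% FBS plus penicillin/streptomycin/amphotericin B. Cells exposed to a range of compound concentrations for 72 h, then TCA-fixed and SRB-stained. Growth inhibition = 100 − 100×(OD sample − OD day 0)/(OD negative control − OD day 0). IC50 from non-linear regression of percent growth against concentration.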

[2] = test system: HCT-116; assay: Antiproliferative activity against human HCT-116 cells assessed as reduction in cell viability incubated for 72 hrs by SRB assay; assay type: functional, cell-based; details: HCT-116, 72 h
[3] = test system: A549; assay: Antiproliferative activity against human A549 cells assessed as reduction in cell viability incubated for 72 hrs by SRB assay; assay type: functional, cell-based; details: A549, 72 h; procedure, shortened: as §1
[4] = target: Epidermal growth factor receptor (Homo sapiens, UniProt P00533); assay: Inhibition of EGFR (unknown origin) using FAM-labeled peptide as substrate incubated for 10 mins followed by substrate addition and measured after 1 hr by mobility shift assay
Procedure, shortened: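 Mobility shift assay in 50 mM HEPES pH 7.5, 10 mM MgCl₂, 2 mM DTT, 0.0015% Brij35. Compound in 10-point DMSO dilution, run in duplicate. Enzyme preincubated with compound 10 min at room temperature. FAM-labeled peptide and ATP then added and reaction run at 28 °C for 1 h. Stopped with EDTA buffer; conversion turned into percent inhibition and fitted to a Hill equation for IC50.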

Sequence of Epidermal growth factor receptor (P00533 whole entry): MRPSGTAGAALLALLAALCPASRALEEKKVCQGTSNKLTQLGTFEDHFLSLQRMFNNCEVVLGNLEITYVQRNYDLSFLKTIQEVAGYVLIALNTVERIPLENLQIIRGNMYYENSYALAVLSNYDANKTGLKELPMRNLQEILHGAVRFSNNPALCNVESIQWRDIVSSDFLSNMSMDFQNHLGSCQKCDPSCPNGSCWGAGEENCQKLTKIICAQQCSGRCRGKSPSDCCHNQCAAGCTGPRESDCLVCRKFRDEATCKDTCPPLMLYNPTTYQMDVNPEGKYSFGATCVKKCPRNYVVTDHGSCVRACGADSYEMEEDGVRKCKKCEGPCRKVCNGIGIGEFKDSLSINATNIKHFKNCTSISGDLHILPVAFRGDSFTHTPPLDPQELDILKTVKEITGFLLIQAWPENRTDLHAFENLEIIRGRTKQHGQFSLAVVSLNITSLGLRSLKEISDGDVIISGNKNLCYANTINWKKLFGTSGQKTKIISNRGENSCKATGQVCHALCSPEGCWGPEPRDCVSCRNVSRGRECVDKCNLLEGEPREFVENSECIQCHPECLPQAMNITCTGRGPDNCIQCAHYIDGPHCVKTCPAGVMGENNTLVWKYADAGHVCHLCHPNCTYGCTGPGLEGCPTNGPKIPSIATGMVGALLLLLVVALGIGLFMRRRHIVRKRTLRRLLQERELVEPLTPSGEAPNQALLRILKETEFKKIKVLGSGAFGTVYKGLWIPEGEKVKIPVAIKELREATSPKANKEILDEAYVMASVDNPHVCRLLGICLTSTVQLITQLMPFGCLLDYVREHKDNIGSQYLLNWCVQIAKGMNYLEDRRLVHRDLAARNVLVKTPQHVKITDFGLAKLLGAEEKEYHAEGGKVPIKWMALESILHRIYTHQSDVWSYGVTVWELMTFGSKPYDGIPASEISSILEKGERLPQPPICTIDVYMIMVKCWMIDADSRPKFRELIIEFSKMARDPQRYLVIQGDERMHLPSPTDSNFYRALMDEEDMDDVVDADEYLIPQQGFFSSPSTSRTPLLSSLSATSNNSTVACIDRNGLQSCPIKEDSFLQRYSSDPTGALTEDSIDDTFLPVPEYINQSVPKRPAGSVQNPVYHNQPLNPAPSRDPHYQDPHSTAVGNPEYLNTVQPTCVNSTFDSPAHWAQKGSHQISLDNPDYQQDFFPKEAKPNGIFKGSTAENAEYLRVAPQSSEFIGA

Structure (SMILES)	IC50 [1]	IC50 [2]	IC50 [3]	IC50 [4]
COc1cc(Nc2ncnc3ccc(-c4cnc(OC)c(NS(=O)(=O)c5ccc(F)cc5F)c4)cc23)ccc1OCCO	2.26 µM	5.72 µM	3.76 µM	–
COc1ncc(-c2ccc3nccc(-c4ccnnc4)c3c2)cc1NS(=O)(=O)c1ccc(F)cc1F [OMIPALISIB]	0.03 µM	0.14 µM	0.86 µM	–
COC(=O)CCn1cc(Nc2ncnc3ccc(-c4cnc(OC)c(NS(=O)(=O)c5ccc(F)cc5F)c4)cc23)cn1	0.49 µM	0.97 µM	2.99 µM	–
COc1ncc(-c2ccc3ncnc(Nc4ccc(OCCCO)nc4)c3c2)cc1NS(=O)(=O)c1ccc(F)cc1F	6.12 µM	3.68 µM	9.36 µM	–
CCCCS(=O)(=O)Nc1cc(-c2ccc3ncnc(Nc4ccc(OCCO)nc4)c3c2)cnc1OC	> 20 µM	> 20 µM	13.3 µM	–
COc1ncc(-c2ccc3ncnc(Nc4ccc(OCCO)c(F)c4)c3c2)cc1NS(=O)(=O)c1ccc(F)cc1F	4.82 µM	9.16 µM	6.64 µM	–
COc1ncc(-c2ccc3ncnc(Nc4cnn(CC(=O)O)c4)c3c2)cc1NS(=O)(=O)c1ccc(F)cc1F	0.7 µM	1.54 µM	5.2 µM	–
COc1ncc(-c2ccc3ncnc(Nc4cnn(CCCO)c4)c3c2)cc1NS(C)(=O)=O	0.73 µM	1.42 µM	3.6 µM	–
COc1ncc(-c2ccc3ncnc(Nc4ccc(OCCO)c(Cl)c4)c3c2)cc1NS(=O)(=O)c1ccc(F)cc1F	3.74 µM	7.32 µM	5.98 µM	–
COc1ncc(-c2ccc3ncnc(Nc4cnn(CCCO)c4)c3c2)cc1NS(=O)(=O)c1ccc(F)cc1F	1.31 µM	0.48 µM	4.83 µM	–
COc1ncc(-c2ccc3ncnc(Nc4cnn(CCO)c4)c3c2)cc1NS(C)(=O)=O	0.77 µM	1.49 µM	8.22 µM	2.52 µM
COc1ncc(-c2ccc3ncnc(Nc4ccc(OCCO)nc4)c3c2)cc1NS(C)(=O)=O	3.08 µM	5.36 µM	5.08 µM	–

The remaining lines, values ahead:

IC50 [1]	IC50 [2]	IC50 [3]	IC50 [4]	Structure (SMILES)
4.3 µM	2.34 µM	4.12 µM	–	COc1ncc(-c2ccc3ncnc(Nc4ccc(OCCO)nc4)c3c2)cc1NS(=O)(=O)c1ccc(F)cc1F
0.56 µM	1.29 µM	3.84 µM	–	COc1ncc(-c2ccc3ncnc(Nc4cnn(CCC(=O)O)c4)c3c2)cc1NS(=O)(=O)c1ccc(F)cc1F
1.65 µM	1.06 µM	2.69 µM	–	COc1ncc(-c2ccc3ncnc(Nc4ccc(OCCO)cc4)c3c2)cc1NS(=O)(=O)c1ccc(F)cc1F
3.27 µM	4.86 µM	5.2 µM	–	COc1ncc(-c2ccc3ncnc(Nc4ccc(OCCO)cc4)c3c2)cc1NS(C)(=O)=O
0.67 µM	1.26 µM	4.28 µM	–	COC(=O)Cn1cc(Nc2ncnc3ccc(-c4cnc(OC)c(NS(=O)(=O)c5ccc(F)cc5F)c4)cc23)cn1
